Results on 3 molecules are retold here after PubChem BioAssay.

The list shows a part of the results. A number with no mark means an inactive call. Active and inactive are the calls of the source.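 How the source made its calls: active means mean inhibition across replicates above the hit cutoff set in the primary screen (cut at about 30% in these data); inactive means the rest.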

Sequence of (Lyso)-N-acylphosphatidylethanolamine lipase (Mus musculus) (Q8VD66 whole entry, looked up): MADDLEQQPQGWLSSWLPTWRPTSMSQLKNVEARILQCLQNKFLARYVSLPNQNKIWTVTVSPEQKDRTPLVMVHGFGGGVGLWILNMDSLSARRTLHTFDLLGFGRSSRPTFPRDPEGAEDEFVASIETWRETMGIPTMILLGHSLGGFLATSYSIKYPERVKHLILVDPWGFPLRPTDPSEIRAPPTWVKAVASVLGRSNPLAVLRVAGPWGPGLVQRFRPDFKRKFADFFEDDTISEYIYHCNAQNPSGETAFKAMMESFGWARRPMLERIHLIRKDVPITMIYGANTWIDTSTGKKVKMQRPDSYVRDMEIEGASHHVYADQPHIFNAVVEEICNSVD

The assay has as its target (Lyso)-N-acylphosphatidylethanolamine lipase (Mus musculus) (UniProt Q8VD66). Briefly: ABHD4 inhibitors, retest, confirmation, biochemical, fluorescence polarization, mouse (AID 720658).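 Further: 0% = wild-type ABHD4 with DMSO and 100% = catalytically dead S159A mutant with DMSO.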 Conditions: purified mABHD4, FP-Rh probe fluorescence polarization; at 8.92 µM; hits give high values. Summed up: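 Material: Wild-type mouse ABHD4 | Compound: Single nominal compound dose 8.92 µM, 0.89% DMSO final | Measured by: Fluorescence polarization, excitation 525 nm, emission 598 nm | Incubation: 45 min compound pretreatment plus 60 min FP-Rh labeling, 25 °C | Measure: Percent inhibition scaled between wild-type DMSO and S159A mutant wells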
(In general: Polarisation of emitted light reports the rotation of a fluorescent probe.)
On to `O=C(c1cccnc1)N(c1cc2sc(=O)oc2c2ccccc12)S(=O)(=O)c1ccccc1`, for which the inhibition is 17.6%.
Under `Oc1ccc(CNc2ccccc2O)cc1` stands 37.2% (active); under `Cn1c(SCC(=O)N/N=C/c2ccc(O)c(O)c2)nc2ccccc21`, 14.6%.

A word on the inhibition: it is the change of the read-out against control, counted positive when it falls.
